Measured values reported in ChEMBL document CHEMBL1150393, “Evaluation of radiolabeled (hetero)aromatic analogues of N-(2-diethylaminoethyl)-4-iodobenzamide for imaging and targeted radionuclide therapy of melanoma” (J Med Chem, 2008).

Experiments:
[1] = Binding affinity to melanin in water; parameters: concentration or dose not given beside the values; conditions: tested as the 125I-labelled form
[2] = Binding affinity to melanin in phosphate buffer solution; parameters: concentration or dose not given beside the values; conditions: tested as the 125I-labelled form
[3] = Partition coefficient, log P in phosphate buffer solution at pH 7.4; assay type: physicochemical
Method in brief: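 Shake-flask partition: 50 µM [¹²⁵I]-labelled compound in phosphate buffer pH 7.4 was mixed with 2 mL n-octanol. Each phase was γ-counted, P was taken as the octanol/buffer activity ratio, and log P was reported.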

[4] = Drug excretion in mouse B16-F0 cells bearing C57BL/6 mouse urine at 0.74 to 0.92 MBq, iv after 72 hrs; assay type: ADME, organism-based; conditions: in vivo
Method in brief: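 Urine was collected from two B16-F0 tumour-bearing C57BL6 mice for up to 72 h after iv tail-vein injection of the [¹²⁵I]-labelled compound (0.1 µmol). Samples were counted to give cumulative urinary excretion as %ID.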

[5] = Biodistribution in tumor of C57BL/6 mouse bearing mouse B16-F0 cells at 0.74 to 0.92 MBq, iv after 1 hr; assay type: ADME, organism-based, Neoplasm; conditions: in vivo
Method in brief: (§1)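 [¹²⁵I]-labelled compound given iv by tail vein (0.1 µmol per mouse) to male C57BL6 mice bearing s.c. B16-F0 flank tumours (5 × 10⁵ cells in PBS). Two mice per time point were killed by CO₂, frozen in liquid nitrogen and cut into 40 µm cryosections, eight slices per mouse. Slice radioactivity was read on a multiwire proportional counter, converted to kBq/g and reported as %ID/g.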

[6] = Biodistribution in tumor of C57BL/6 mouse bearing mouse B16-F0 cells at 0.74 to 0.92 MBq, iv after 3 hrs; assay type: ADME, organism-based, Neoplasm; conditions: in vivo; method in brief: as §1
[7] = Biodistribution in tumor of C57BL/6 mouse bearing mouse B16-F0 cells at 0.74 to 0.92 MBq, iv after 6 hrs; assay type: ADME, organism-based, Neoplasm; conditions: in vivo; method in brief: as §1
[8] = Biodistribution in tumor of C57BL/6 mouse bearing mouse B16-F0 cells at 0.74 to 0.92 MBq, iv after 24 hrs; assay type: ADME, organism-based, Neoplasm; conditions: in vivo; method in brief: as §1
[9] = Biodistribution in tumor of C57BL/6 mouse bearing mouse B16-F0 cells at 0.74 to 0.92 MBq, iv after 72 hrs; assay type: ADME, organism-based, Neoplasm; conditions: in vivo; method in brief: as §1
[10] = Ratio of drug level in tumor to liver of C57BL/6 mouse bearing mouse B16-F0 cells at 0.74 to 0.92 MBq, iv after 1 hr; assay type: ADME, organism-based; conditions: in vivo
Method in brief: (§2)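 Tumour and organ radioactive concentrations came from whole-body cryosection counting (40 µm slices, eight per mouse, two mice per time) after tail-vein injection of the [¹²⁵I]-labelled compound (0.1 µmol) into male C57BL6 mice bearing s.c. B16-F0 melanoma. Each value is the ratio of the tumour concentration to the organ concentration.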

[11] = Ratio of drug level in tumor to liver of C57BL/6 mouse bearing mouse B16-F0 cells at 0.74 to 0.92 MBq, iv after 3 hrs; assay type: ADME, organism-based; conditions: in vivo; method in brief: as §2
[12] = Ratio of drug level in tumor to lung of C57BL/6 mouse bearing mouse B16-F0 cells at 0.74 to 0.92 MBq, iv after 1 hr; assay type: ADME, organism-based; conditions: in vivo; method in brief: as §2
[13] = Biodistribution in intestinal content of C57BL/6 mouse bearing mouse B16-F0 cells at 0.74 to 0.92 MBq, iv after 1 hr; assay type: ADME, organism-based; conditions: in vivo
Method in brief: (§3)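 Male C57BL6 mice with s.c. left-flank B16-F0 melanoma (5 × 10⁵ cells in PBS). Two mice per time point frozen in liquid nitrogen after CO₂ sacrifice. Eight 40 µm whole-body cryosections per mouse read by multiwire proportional counter. cpm/mm² converted to kBq/g and expressed as %ID/g.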

[14] = Biodistribution in intestinal content of C57BL/6 mouse bearing mouse B16-F0 cells at 0.74 to 0.92 MBq, iv after 3 hrs; assay type: ADME, organism-based; conditions: in vivo; method in brief: as §3
[15] = Biodistribution in intestinal content of C57BL/6 mouse bearing mouse B16-F0 cells at 0.74 to 0.92 MBq, iv after 6 hrs; assay type: ADME, organism-based; conditions: in vivo; method in brief: as §3
[16] = Biodistribution in intestinal content of C57BL/6 mouse bearing mouse B16-F0 cells at 0.74 to 0.92 MBq, iv after 24 hrs; assay type: ADME, organism-based; conditions: in vivo; method in brief: as §3
[17] = Biodistribution in Stomach content of C57BL/6 mouse bearing mouse B16-F0 cells at 0.74 to 0.92 MBq, iv after 1 hr; assay type: ADME, organism-based; conditions: in vivo; method in brief: as §3
[18] = Biodistribution in Stomach content of C57BL/6 mouse bearing mouse B16-F0 cells at 0.74 to 0.92 MBq, iv after 3 hrs; assay type: ADME, organism-based; conditions: in vivo; method in brief: as §3
[19] = Biodistribution in Stomach content of C57BL/6 mouse bearing mouse B16-F0 cells at 0.74 to 0.92 MBq, iv after 6 hrs; assay type: ADME, organism-based; conditions: in vivo; method in brief: as §3
Liver [20] = experiment: Biodistribution in liver of C57BL/6 mouse bearing mouse B16-F0 cells at 0.74 to 0.92 MBq, iv after 1 hr; assay type: ADME, organism-based; conditions: in vivo; method in brief: as §3
Liver [21] = experiment: Biodistribution in liver of C57BL/6 mouse bearing mouse B16-F0 cells at 0.74 to 0.92 MBq, iv after 3 hrs; assay type: ADME, organism-based; conditions: in vivo; method in brief: as §3
Muscle tissue [22] = experiment: Biodistribution in muscle of C57BL/6 mouse bearing mouse B16-F0 cells at 0.74 to 0.92 MBq, iv after 1 hr; assay type: ADME, organism-based; conditions: in vivo; method in brief: as §3
Muscle tissue [23] = experiment: Biodistribution in muscle of C57BL/6 mouse bearing mouse B16-F0 cells at 0.74 to 0.92 MBq, iv after 3 hrs; assay type: ADME, organism-based; conditions: in vivo; method in brief: as §3
Pancreas = experiment: Biodistribution in pancreas of C57BL/6 mouse bearing mouse B16-F0 cells at 0.74 to 0.92 MBq, iv after 1 hr; assay type: ADME, organism-based; conditions: in vivo; method in brief: as §3
Lung = experiment: Biodistribution in lung of C57BL/6 mouse bearing mouse B16-F0 cells at 0.74 to 0.92 MBq, iv after 1 hr; assay type: ADME, organism-based; conditions: in vivo; method in brief: as §3
Spleen = experiment: Biodistribution in spleen of C57BL/6 mouse bearing mouse B16-F0 cells at 0.74 to 0.92 MBq, iv after 1 hr; assay type: ADME, organism-based; conditions: in vivo; method in brief: as §1
Kidney = experiment: Biodistribution in kidney of C57BL/6 mouse bearing mouse B16-F0 cells at 0.74 to 0.92 MBq, iv after 1 hr; assay type: ADME, organism-based; conditions: in vivo; method in brief: as §3
Blood = experiment: Biodistribution in blood of C57BL/6 mouse bearing mouse B16-F0 cells at 0.74 to 0.92 MBq, iv after 1 hr; assay type: ADME, organism-based; conditions: in vivo; method in brief: as §3
[24] = Biodistribution in uvea of C57BL/6 mouse bearing mouse B16-F0 cells at 0.74 to 0.92 MBq, iv after 1 hr; assay type: ADME, organism-based, Uveal tract; conditions: in vivo; method in brief: as §1
[25] = Biodistribution in uvea of C57BL/6 mouse bearing mouse B16-F0 cells at 0.74 to 0.92 MBq, iv after 3 hrs; assay type: ADME, organism-based, Uveal tract; conditions: in vivo; method in brief: as §1
[26] = Biodistribution in uvea of C57BL/6 mouse bearing mouse B16-F0 cells at 0.74 to 0.92 MBq, iv after 6 hrs; assay type: ADME, organism-based, Uveal tract; conditions: in vivo; method in brief: as §1
[27] = Biodistribution in uvea of C57BL/6 mouse bearing mouse B16-F0 cells at 0.74 to 0.92 MBq, iv after 24 hrs; assay type: ADME, organism-based, Uveal tract; conditions: in vivo; method in brief: as §1
[28] = Biodistribution in uvea of C57BL/6 mouse bearing mouse B16-F0 cells at 0.74 to 0.92 MBq, iv after 72 hrs; assay type: ADME, organism-based, Uveal tract; conditions: in vivo; method in brief: as §1
[29] = Biodistribution in gall bladder of C57BL/6 mouse bearing mouse B16-F0 cells at 0.74 to 0.92 MBq, iv after 3 hrs; assay type: ADME, organism-based; conditions: in vivo; method in brief: as §3
[30] = Ratio of drug level in tumor to brain of C57BL/6 mouse bearing mouse B16-F0 cells at 0.74 to 0.92 MBq, iv after 1 hr; assay type: ADME, organism-based; conditions: in vivo; method in brief: as §2
Brain = experiment: Biodistribution in brain of C57BL/6 mouse bearing mouse B16-F0 cells at 0.74 to 0.92 MBq, iv after 1 hr; assay type: ADME, organism-based; conditions: in vivo; method in brief: as §3
Thyroid gland [31] = experiment: Biodistribution in thyroid of C57BL/6 mouse bearing mouse B16-F0 cells at 0.74 to 0.92 MBq, iv after 1 hr; assay type: ADME, organism-based; conditions: in vivo; method in brief: as §1
Thyroid gland [32] = experiment: Biodistribution in thyroid of C57BL/6 mouse bearing mouse B16-F0 cells at 0.74 to 0.92 MBq, iv after 3 hrs; assay type: ADME, organism-based; conditions: in vivo; method in brief: as §1
Thyroid gland [33] = experiment: Biodistribution in thyroid of C57BL/6 mouse bearing mouse B16-F0 cells at 0.74 to 0.92 MBq, iv after 6 hrs; assay type: ADME, organism-based; conditions: in vivo; method in brief: as §1
Thyroid gland [34] = experiment: Biodistribution in thyroid of C57BL/6 mouse bearing mouse B16-F0 cells at 0.74 to 0.92 MBq, iv after 24 hrs; assay type: ADME, organism-based; conditions: in vivo; method in brief: as §1

## CCN(CC)CCNC(=O)c1ccc2cc(I)ccc2n1
[1]
  Activity: 87.4%
[2]
  Activity: 43.2%

## CCN(CC)CCNC(=O)c1ccc2cc(I)ccc2c1
[1]
  Activity: 80.8%
[2]
  Activity: 50.9%

## CCN(CC)CCNC(=O)c1ccc(I)nc1
[1]
  Activity: 28.1%
[2]
  Activity: 3.5%

## CCN(CC)CCNC(=O)c1cn2cc([125I])ccc2n1.Cl.Cl
[3]
  logD: 0.71
[4]
  Activity: 36.8%
[5]
  Drug uptake: 5.7 % ID/g
[6]
  Drug uptake: 7.1 % ID/g
[7]
  Drug uptake: 8.1 % ID/g
[8]
  Drug uptake: 8 % ID/g
[9]
  Drug uptake: 2.7 % ID/g
[10]
  Ratio: 1.43
[11]
  Ratio: 7.21
[12]
  Ratio: 2.34
[13]
  Drug uptake: 9.48 % ID/g
[14]
  Drug uptake: 78.03 % ID/g
[15]
  Drug uptake: 56.39 % ID/g
[16]
  Drug uptake: 2.68 % ID/g
[17]
  Drug uptake: 4.55 % ID/g
[18]
  Drug uptake: 5.19 % ID/g
[19]
  Drug uptake: 16.57 % ID/g
Liver [20]
  Drug uptake: 3.97 % ID/g
Liver [21]
  Drug uptake: 0.99 % ID/g
Muscle tissue [22]
  Drug uptake: 0.51 % ID/g
Muscle tissue [23]
  Drug uptake: 0.09 % ID/g
Pancreas
  Drug uptake: 7.52 % ID/g
Lung
  Drug uptake: 2.42 % ID/g
Spleen
  Drug uptake: 13.07 % ID/g
Kidney
  Drug uptake: 2.99 % ID/g
Blood
  Drug uptake: 0.68 % ID/g
[24]
  Drug uptake: 17.43 % ID/g
[25]
  Drug uptake: 19.18 % ID/g
[26]
  Drug uptake: 26.81 % ID/g
[27]
  Drug uptake: 11.54 % ID/g
[28]
  Drug uptake: 9.55 % ID/g

## CCN(CC)CCNC(=O)c1cc2c([125I])cccc2s1.Cl
[29]
  Drug uptake: 65.56 % ID/g
[3]
  logD: 1.54
[4]
  Activity: 52.6%
[5]
  Drug uptake: 12.5 % ID/g
[6]
  Drug uptake: 10 % ID/g
[7]
  Drug uptake: 8.7 % ID/g
[8]
  Drug uptake: 7.3 % ID/g
[9]
  Drug uptake: 1.7 % ID/g
[10]
  Ratio: 5.64
[11]
  Ratio: 7.98
[12]
  Ratio: 3.38
[30]
  Ratio: 15.4
Brain
  Drug uptake: 0.81 % ID/g
[13]
  Drug uptake: 71.13 % ID/g
[14]
  Drug uptake: 73.02 % ID/g
[15]
  Drug uptake: 37.7 % ID/g
[17]
  Drug uptake: 20 % ID/g
[18]
  Drug uptake: 5.93 % ID/g
[19]
  Drug uptake: 18.77 % ID/g
Liver [20]
  Drug uptake: 2.21 % ID/g
Liver [21]
  Drug uptake: 1.25 % ID/g
Muscle tissue [22]
  Drug uptake: 0.77 % ID/g
Lung
  Drug uptake: 3.69 % ID/g
Spleen
  Drug uptake: 3.88 % ID/g
Kidney
  Drug uptake: 5.61 % ID/g
Blood
  Drug uptake: 1.37 % ID/g
Thyroid gland [31]
  Drug uptake: 24.03 % ID/g
Thyroid gland [32]
  Drug uptake: 67.21 % ID/g
Thyroid gland [33]
  Drug uptake: 139.12 % ID/g
Thyroid gland [34]
  Drug uptake: 79.82 % ID/g
[24]
  Drug uptake: 16.09 % ID/g
[25]
  Drug uptake: 19.51 % ID/g
[26]
  Drug uptake: 16.29 % ID/g
[27]
  Drug uptake: 11.06 % ID/g
[28]
  Drug uptake: 9.22 % ID/g

## CCN(CC)CCNC(=O)c1cnc2cc(I)ccc2n1
[1]
  Activity: 67.4%
[2]
  Activity: 47.3%

## CCN(CC)CCNC(=O)c1cn2cc(I)ccc2n1
[1]
  Activity: 75.3%
[2]
  Activity: 11.6%

## CCN(CC)CCNC(=O)c1cc2c(I)cccc2cn1
[1]
  Activity: 87%
[2]
  Activity: 45.2%
